Experimental data published in ChEMBL document CHEMBL1132941, “Structure-activity study on the in vitro antiprotozoal activity of glutathione derivatives” (2000).
Activity calls are given as the source filed them. The rule behind the calls is not given here.

Legend:
[1] = tested on: Trypanosoma brucei; assay: Evaluated for antiparasitic activity against brucei trypomastigotes; assay type: functional; details: read-out: ED50 (the source's name)
Outline: (§1)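 T. brucei S427 bloodstream trypomastigotes in HMI-18 + 20% HIFCS, seeded at 2 × 10⁵/mL mixed with equal volume of compound. Compound given as a 3-fold dilution series from 30 µM top, triplicate, 3 days at 37 °C, 5% CO₂. Growth measured by tetrazolium colorimetric assay on day 3 and expressed as % inhibition versus untreated control. Pentamidine serves as positive control.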

[2] = tested on: Leishmania donovani; assay: Evaluated for antiparasitic activity against Leishmania donovani; assay type: functional
Outline: (§2)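 L. donovani (strain MHOM/ET/67/L82) amastigotes from hamster passage, used to infect starch-elicited peritoneal macrophages from female CD1 mice (4 × 10⁴/well, RPMI-1640 + 10% HIFCS) at 10:1 after 24 h adherence. Drug given as a 3-fold dilution series, top concentration ~30 µM, quadruplicate, 5 days. Read-out is % macrophages cleared of amastigotes versus untreated control. Sodium stibogluconate serves as control.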

[3] = tested on: K562; assay: Tested for cytotoxicity in human K562 cells; assay type: functional; details: read-out: ID50 (the source's name)
Outline: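 K562 human CML cells in RPMI + 10% fetal calf serum at 37 °C, 5% CO₂, humidified. Exposed to compound for 5 days. Viability read by the semi-automated NCI MTT-type (Mosmann) tetrazolium assay, run by an external institute.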

[4] = tested on: Trypanosoma cruzi; assay: Evaluated for antiparasitic activity against Trypanosoma cruzi amastigotes; NA is Not active.; assay type: functional, organism-based
Outline: (§3)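 T. cruzi (strain MHOM/BR/OO/Y) trypomastigotes, MDCK-derived, used to infect starch-elicited peritoneal macrophages from female CD1 mice (4 × 10⁴/well, RPMI-1640 + 10% HIFCS) at 5:1 after 24 h. Drug given as a 3-fold dilution series up to ~30 µM, quadruplicate, 3 days. Activity is scored as % macrophages cleared of amastigotes relative to untreated control. Nifurtimox serves as control.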

[5] = tested on: Leishmania donovani; assay: Evaluated for antiparasitic activity against Leishmania donovani; NA is Not active.; assay type: functional, organism-based; outline: as §2
[6] = tested on: Trypanosoma brucei; assay: Evaluated for antiparasitic activity against brucei trypomastigotes; NA is Not active.; assay type: functional, organism-based; outline: as §1
[7] = tested on: Trypanosoma cruzi; assay: Compound is evaluated for antiparasitic activity against Trypanosoma cruzi amastigotes.; assay type: functional; outline: as §3
[8] = tested on: Trypanosoma cruzi; assay: Compound is evaluated for antiparasitic activity against Trypanosoma cruzi; assay type: functional; outline: as §3
[9] = tested on: Trypanosoma brucei; assay: Compound is evaluated for antiparasitic brucei trypomastigotes percent inhibition is given in parentheses; assay type: functional; details: read-out: ED50 (the source's name); outline: as §1
[10] = tested on: Leishmania donovani; assay: Compound is evaluated for antiparasitic activity against Leishmania donovani; assay type: functional; outline: as §2
[11] = tested on: Trypanosoma cruzi; assay: Compound is evaluated for antiparasitic activity against Trypanosoma cruzi amastigotes; assay type: functional; outline: as §3

EC50 [1] [µM] | SMILES | IC50 [3] [µM] | NA [4] | NA [5] | further results
16.2 | COC(=O)CNC(=O)C(CSc1ccc([N+](=O)[O-])cc1[N+](=O)[O-])NC(=O)CCC(NC(=O)OCc1ccccc1)C(=O)OC (stereo not given) | 23.4 | – | – | ED50 [2]: > 30 µM
> 30 | O=C(O)CNC(=O)C(CSCc1ccc(Br)cc1)NC(=O)CCC(NC(=O)OCc1ccccc1)C(=O)O (stereo not given) | > 50 | inactive | inactive | –
– | COC(=O)CNC(=O)C(CSCc1ccc(Br)cc1)NC(=O)CCC(NC=O)C(=O)OC (stereo not given) | > 50 | – | inactive | NA [6]: inactive; Inhibition [7]: 12%
< 30 | NC(=O)CNC(=O)C(CSCc1ccc(Br)cc1)NC(=O)CCC(N)C(=O)O (stereo not given) | > 50 | inactive | inactive | –
5.8 | CCCCCCOC(=O)CNC(=O)C(CSc1ccc([N+](=O)[O-])cc1[N+](=O)[O-])NC(=O)CCC(NC(=O)OCc1ccccc1)C(=O)OCCCCCC (stereo not given) | > 50 | – | – | ED50 [8]: < 50 µM; ED50 [2]: > 50 µM
– | COC(=O)CNC(=O)C(CSCc1ccc(Br)cc1)NC(=O)CCC(NC(=O)OCc1ccccc1)C(=O)OC (stereo not given) | 16.7 | – | – | EC50 [9]: > 30 µM
– | NC(=O)CNC(=O)C(CSCc1ccc(Br)cc1)NC(=O)CCC(NC(=O)OCc1ccccc1)C(=O)O (stereo not given) | > 50 | inactive | inactive | NA [6]: inactive
17 | COC(=O)CNC(=O)C(CSC(=O)OCc1ccccc1)NC(=O)CCC(NC(=O)OCc1ccccc1)C(=O)OC (stereo not given) | 1.26 | – | – | –
3.2 | COC(=O)CNC(=O)C(CSC(=O)OCc1ccccc1)NC(=O)CCC(NC(C)=O)C(=O)OC (stereo not given) | > 50 | – | – | –
– | NC(=O)CNC(=O)C(CSCc1ccc(Br)cc1)NC(=O)CCC(N)C(N)=O (stereo not given) | > 50 | inactive | – | Inhibition [10]: 4%; NA [6]: inactive
> 30 | NC(=O)CNC(=O)C(CSCc1ccc(Br)cc1)NC(=O)CCC(NC(=O)OCc1ccccc1)C(N)=O (stereo not given) | > 50 | inactive | inactive | –
0.19 | O=C(CCC(NC(=O)OCc1ccccc1)C(=O)OC1CCCCC1)NC(CSc1ccc([N+](=O)[O-])cc1[N+](=O)[O-])C(=O)NCC(=O)OC1CCCCC1 (stereo not given) | 15.9 | – | – | ED50 [8]: 3 µM
– | O=CNC(CCC(=O)NC(CSCc1ccc(Br)cc1)C(=O)NCC(=O)O)C(=O)O (stereo not given) | > 50 | – | inactive | Inhibition [11]: 11%; NA [6]: inactive
1.07 | CCCCOC(=O)CNC(=O)C(CSc1ccc([N+](=O)[O-])cc1[N+](=O)[O-])NC(=O)CCC(NC(=O)OCc1ccccc1)C(=O)OCCCC (stereo not given) | 21.8 | – | – | ED50 [2]: > 30 µM
> 30 | N[C@@H](CCC(=O)N[C@@H](CSCc1ccc(Br)cc1)C(=O)NCC(=O)O)C(=O)O | > 50 | inactive | inactive | –
– | COC(=O)CNC(=O)C(CSCc1ccc(Br)cc1)NC(=O)CCC(N)C(=O)OC (stereo not given) | > 50 | inactive | – | Inhibition [10]: 8.7%; NA [6]: inactive
– | COC(=O)CNC(=O)C(CSCc1ccc(Br)cc1)NC(=O)CCC(NC(=O)OCc1ccccc1)C(=O)O (stereo not given) | > 50 | inactive | inactive | NA [6]: inactive
1.9 | CCCCOC(=O)CNC(=O)C(CSCc1ccc(Br)cc1)NC(=O)CCC(NC(=O)OCc1ccccc1)C(=O)OCCCC (stereo not given) | 16.7 | – | – | Inhibition [10]: 68%
– | CCCCCCCCOC(=O)CNC(=O)C(CSc1ccc([N+](=O)[O-])cc1[N+](=O)[O-])NC(=O)CCC(NC(=O)OCc1ccccc1)C(=O)OCCCCCCCC (stereo not given) | 24.7 | – | – | ED50 [2]: > 50 µM
6 | CCCOC(=O)CNC(=O)C(CSc1ccc([N+](=O)[O-])cc1[N+](=O)[O-])NC(=O)CCC(NC(=O)OCc1ccccc1)C(=O)OCCC (stereo not given) | 17.6 | – | – | ED50 [2]: > 30 µM
> 30 | CC(=O)NC(CCC(=O)NC(CSCc1ccc(Br)cc1)C(=O)NCC(=O)O)C(=O)O (stereo not given) | > 50 | inactive | inactive | –
> 30 | COC(=O)CNC(=O)C(CSCc1ccc(Br)cc1)NC(=O)CCC(N)C(=O)O (stereo not given) | > 50 | inactive | inactive | –
